Results as given in ChEMBL document CHEMBL1127051, “Vanilloids. 1. Analogs of capsaicin with antinociceptive and antiinflammatory activity” (J Med Chem, 1993).

Key:
Mus musculus [1] = assay: Latency time measured by mouse hot plate test after subcutaneous administration at 200 mg/kg; format: functional; set-up: unit: s
Summary of the method: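 Male CF-1 mice, 8 per group, given test agent sc in 0.2 mL ethanol/Tween-80/saline (10/10/80); dose 0.68 mmol (200 mg/kg for capsaicin). Placed on copper surface held at 55 ± 0.5 °C. Paw-response latency (s) reported as group mean ± SD; pretest latency ~5 s.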

Rattus norvegicus = assay: Percentage analgesia by rat hot plate test after oral administration at 300 mg/kg.; format: functional
Summary of the method: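 Rats fasted 18 h, prescreened on a 55 ± 0.5 °C hot plate (latency <12 s, else lowest <30 s) to set the 0 h value. Groups of 8 dosed orally in sesame oil (1 mL/200 g); latency read at 1.5, 3, 5 h (24 h if persisting). %analgesia = [(LT(t) − LT(0))/(60 − LT(0))]×100, taken at the time of maximal latency.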

Mus musculus [2] = assay: Percentage inhibition in mouse by using Croton oil-inflamed mouse ear test (topical dosing).; format: functional; set-up: concentration or dose not given beside the values
Summary of the method: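 Male Cox ICR mice (25–35 g), 10 per group. Left ear given 25 μL of 1% compound in ethanol, repeated ~17 h later; 1 h after that, both ears given 25 μL 2% croton oil. After 4 h, 5 mm ear punches weighed. % inhibition = [(C − T1)/C]×100, using left-minus-right weight differences versus vehicle controls.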

[3] = Acute toxicity after intraperitoneal dose at 33 mg/kg in mice; format: organism-based; set-up: dose 33 mg/kg, route intraperitoneal; conditions: mouse, in vivo, ip, read-out: Lethality
Summary of the method: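 Single intraperitoneal dose at the listed mg/kg; acute toxicity scored as % lethality = number of deaths / number of animals dosed, 7–10 animals per group.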

C=CCCCCCCCCC(=O)NCc1ccc(O)c(OC)c1
Latency (Mus musculus [1]): 55.5 | Analgesia (Rattus norvegicus): 8% | Inhibition (Mus musculus [2]): 65.7% | mortality [3]: 50%
